Shown are actives, neighbours in structure and some others; about 1.7% of the full set was active somewhere.
LMPTP inh = LMPTP phosphatase inhibitors, primary screen, biochemical, fluorescence intensity, uHTS. Low molecular weight phosphotyrosine protein phosphatase (Homo sapiens), P24666. recombinant LMPTP-A, OMFP fluorogenic substrate. inhibition, % at 20 µM. actives 0.22% (n = 360,000). AID 651560, 2012;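 active = compounds that cut the enzyme signal by at least half of the control window in the single-dose screen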;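 also: plate controls were DMSO wells with enzyme plus substrate for no effect and substrate without enzyme for full effect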
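test system = LMPTP-A | amount = 0.625 nM LMPTP-A final | reagent = fluorogenic phosphatase substrate OMFP at 400 µM final | incubation = 50 min at room temperature | benchmarks = no-enzyme low control, uninhibited high control | medium = Bis-Tris pH 6.0, DTT, detergent | signal = fluorescence intensity of OMFP turnover product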
Scp-1 inhibitor = Scp-1 phosphatase inhibitors, primary screen, biochemical, colorimetric, uHTS | Recombinant Scp1, phosphopeptide, malachite green phosphate absorbance | actives 0.88% (n = 340,000) | AID 493091, 2011 | inhibition, % at 20 µM;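 active = inhibition above about 50% at 20 µM, limit read from the data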;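 also: plate controls were DMSO wells with enzyme for no effect and wells lacking enzyme for full effect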
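Times: enzyme reaction 45 min at room temperature, colour 5 min, stabilisation 30 min. Material: SCP-1 catalytic fragment, aa 76-261. Medium: Acidic Tris acetate buffer with magnesium and detergent. Signal: colorimetric free-phosphate detection, absorbance 630 nm. Read-out basis: % inhibition of SCP-1 phosphate liberation. Reagent: Phosphorylated 17-residue peptide substrate.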
SUMO1 PPI mod = modulators of SUMO1 protein-protein interactions, primary screen, biochemical, uHTS; Small ubiquitin-related modifier 1 (Homo sapiens), P63165; SUMO1 binding to a labelled peptide, TR-FRET, 1 h; inhibition, % at 20 µM; actives 0.33% (n = 360,000); AID 602429, 2012; in the data active = inhibition above about 37%
STEP block = STEP phosphatase inhibitors, primary screen, biochemical, fluorescence intensity, uHTS; Tyrosine-protein phosphatase non-receptor type 5 (Homo sapiens), P54829; recombinant STEP, OMFP fluorogenic substrate; inhibition, % at 20 µM; actives 0.25% (n = 360,000); AID 588621, 2011;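 active = inhibition at 20 µM, scaled per plate between control wells, above about 37%, limit read from the data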;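 also: 0% = DMSO with enzyme and substrate and 100% = substrate only without enzyme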
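Also added – OMFP at 25 µM · Test system – STEP tyrosine phosphatase · Technique – FITC-channel fluorescence of OMFP product · Schedule – 20 min at room temperature, dark · Evaluation – control-normalized % inhibition with plate pattern correction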
DNMT1 block = human DNMT1 methyltransferase inhibitors, primary screen, biochemical, molecular beacon, fluorescence, HinP1I cleavage, uHTS; actives 0.83% (n = 360,000); DNA (cytosine-5)-methyltransferase 1 (Homo sapiens), P26358; inhibition (reported as % activation of signal), % at 10 µM; in the data active = inhibition above about 50%
Scp-1 conf = Scp-1 phosphatase inhibitors, retest, confirmation, biochemical, colorimetric, single concentration | recombinant SCP-1 catalytic domain, phosphate release, malachite green absorbance | shares compounds with Scp-1 inhibitor | AID 540281, 2011 | actives 61% (n = 2,500) | inhibition, % at 20 µM;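 also: plate controls were DMSO with enzyme for no effect and buffer wells lacking enzyme for full effect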
MG interference = colorimetric readout interference by compounds, confirmation, artefact control for Scp-1 inhibitor project, biochemical, single concentration; shares compounds with Scp-1 inhibitor; Colorimetric interference counterscreen, malachite green absorbance 630 nm; apparent inhibition (interference), % at 20 µM; 2,500 tested, under 10 active; AID 540313, 2011;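 also: compounds added after enzyme reaction finished so only phosphate colour detection is probed; plate controls were DMSO wells with completed Scp-1 reaction for no effect and substrate wells lacking enzyme for full effect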
Scp-1 Tm shift = Scp-1 binding by thermal shift, confirmation, orthogonal assay for Scp-1 inhibitor project, biophysical, differential scanning fluorimetry | shares compounds with Scp-1 inhibitor | Recombinant SCP1, Sypro Orange thermal shift Tm | thermal shift relative to vanadate control, % at 40 µM | actives 25% (n = 1,500);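 active = substances whose mean melting-temperature shift, as a percentage of the reference inhibitor's shift, reaches about 5.3%, limit read from the data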;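 also: 0% = Tm of DMSO wells and 100% = Tm with sodium orthovanadate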
An asterisk follows results filed as active; . = no result given.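 The calls were made as follows, unless noted: active = inhibition of at least 30% at 20 µM; inactive = the rest.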

SMILES	LMPTP inh	Scp-1 inhibitor	SUMO1 PPI mod	STEP block	DNMT1 block	Scp-1 conf	MG interference	Scp-1 Tm shift
CC(C)(C)OC(=O)C[C@@H]1C/C=C\C[C@H](CC(=O)N[C@H](CO)Cc2ccccc2)C(=O)N[C@H](C(C)(C)C)COC1=O	8	1	0	2	2	.	.	.
O=C(O)/C(=C\c1cccc([N+](=O)[O-])c1)c1ccc(S(=O)(=O)N2CCCCC2)s1	4	52*	-12	2	23	73*	-5	20*
CCOC(=O)Cn1c2[n+](c3ccccc31)CC(O)CS2 (centres undefined)	-2	102*	3	-2	2	91*	-9	-19
Cc1ccc(S(=O)(=O)CCC(=O)OCC(=O)Nc2ccc(N3CCOCC3)cc2)cc1	0	-4	0	0	0	.	.	.
O=C(CSc1nc(-c2ccccc2)cs1)NC(=O)NCc1ccco1	1	-5	4	1	-8	.	.	.
CC(C)(C)OC(=O)N1CCCC1C(=O)NCCc1ccccc1 (centres undefined)	-3	97*	-4	-2	2	-4	-5	.
CCOC(=O)c1cc2c(=O)n3cccc(C)c3nc2n(Cc2ccco2)c1=NC(=O)c1cccnc1	2	52*	11	-19	15	44*	-11	6.9*
C[C@H](CO)N1C[C@H](C)[C@@H](CN(C)Cc2ccncc2)Oc2c(NS(=O)(=O)c3ccc(F)cc3)cccc2C1=O	1	59*	5	1	4	-12	-20	.
COc1ccccc1-c1csc(Nc2ccc(Oc3ccccc3)cc2)n1	1	.	8	-5	-18	.	.	.
Cc1ccc(S(=O)(=O)N2CCCCC2)cc1C(=O)Nc1cccnc1	-1	53*	10	2	22	51*	-13	-13
Cc1cccc(C)c1NC(=O)CCCCCC1NC(=O)NC1C (centres undefined)	-2	-5	-2	-1	3	3	-5	.
Cc1ccc(CCN2CC(C(=O)NCCCN3CCOCC3)CC2=O)cc1 (centres undefined)	-3	-2	-2	-8	2	-9	-11	.
COc1ccc(NC(=O)c2cc3c(COC(C)=O)cnc(C)c3oc2=Nc2cccc(C(=O)O)c2)c(OC)c1	19	89*	12	98*	36	64*	-14	5
C[n+]1ccc(C(=O)Nc2ccccc2Cl)cc1	-1	98*	-10	-3	3	90*	-14	-13
O=C(CN1C(=O)NC(c2ccccc2)(c2ccccc2)C1=O)NC1CCCCC1	0	-5	1	-1	-1	.	.	.
COC(=O)NC1CC2C=CC1C1C=CC21 (centres undefined)	0	.	1	-2	9	.	.	.
CC(=O)c1cccc(NC(=O)COc2cc3oc(=O)c(CC(C)O)c(C)c3cc2Cl)c1 (centres undefined)	3	51*	-6	-1	9	46*	-13	-20
Cc1cccc(C)c1NC(=O)CN(C)C(=O)c1cccc(-n2cccc2)c1	4	68*	3	-1	19	46*	-11	2
Cc1ccc(S(=O)(=O)N(C)CC(=O)O/N=C(\N)c2cccc(Br)c2)cc1	4	-6	1	1	-2	.	.	.
C/C(Cn1nc([N+](=O)[O-])cc1C)=N\NC(=O)c1ccc(C(C)(C)C)cc1	-2	81*	-8	10	-4	-21	-19	.
CC1CCC(NC(=O)Cn2c(=O)oc3cc(S(=O)(=O)N4CCCC4)ccc32)CC1 (centres undefined)	5	63*	2	3	2	44*	-20	-26
CCCCNC(=O)C(NC(=O)Cc1cc(C(F)(F)F)cc(C(F)(F)F)c1)C(=O)c1ccccc1 (centres undefined)	-3	.	-4	.	.	.	.	.
O=C(CSc1nnc(-c2ccncc2)n1-c1ccccc1)N1CCN(c2ccc(Cl)cc2)CC1	-2	98*	1	-1	0	5	-11	.
CS(=O)(=O)Nc1cccc(NC(=O)C2Cc3c(-c4cccc(F)c4)ccnc3O2)c1 (centres undefined)	0	.	-3	0	-2	.	.	.
COc1ccc(/C=C/C(=O)NCC(=O)N=Nc2c(O)[nH]c3ccc([N+](=O)[O-])cc23)cc1	9	68*	-3	13	6	25	-5	.
SMILES	LMPTP inh	Scp-1 inhibitor	SUMO1 PPI mod	STEP block	DNMT1 block	Scp-1 conf	MG interference	Scp-1 Tm shift
O=C(c1cc(-c2cccc(Cl)c2)nc2ccccc12)N1CCN(c2ccccn2)CC1	6	0	-3	1	-2	.	.	.
O=C(NCC1CCCO1)c1cc(-c2ccccc2F)no1 (centres undefined)	-1	52*	0	-1	1	-15	-14	.
O=C(NCCc1ccccc1)C1CC(=O)N(c2ccc3c(c2)OCCO3)C1 (centres undefined)	-1	-1	3	1	0	-17	-12	.
COC(=O)Cn1c(=NC(=O)c2nc3ccccc3s2)sc2cc(S(N)(=O)=O)ccc21	28	64*	3	0	14	52*	-15	0
O=C(O)CCNc1ccc(Cl)cc1	1	52*	1	1	19	43*	-14	-21
CC(C)C[C@H]1CNC(=O)C(=O)N1C[C@H](C)NC(=O)Cc1ccccc1	-2	-6	-6	0	3	2	-5	.
C=CCn1c(SC(C)CC)nc(O)cc1=O (centres undefined)	-1	-2	4	2	0	.	.	.
C/C=C\C=C\C(=O)N1CC2(CC(c3cccc(NC(=O)CC)c3)=NO2)C[C@H]1C(N)=O (some centres undefined)	-2	70*	26	0	-5	66*	-11	-6

Compound activity (PubChem BioAssay)
